Measurements collected from several papers.
Protocols differ between the studies behind these lines.
ABL1: Tyrosine-protein kinase ABL1 (ABL1, Homo sapiens, UniProt P00519)
ABL1 M351T: Tyrosine-protein kinase ABL1 (ABL1, Homo sapiens, UniProt P00519, M351T)
ABL1 H396P: Tyrosine-protein kinase ABL1 (ABL1, Homo sapiens, UniProt P00519, H396P)
ABL1 T315I: Tyrosine-protein kinase ABL1 (ABL1, Homo sapiens, UniProt P00519, T315I)
ABL1 F317L non-phosphorylated: Tyrosine-protein kinase ABL1, non-phosphorylated (ABL1, Homo sapiens, UniProt P00519, F317L)
ABL1 Y253F: Tyrosine-protein kinase ABL1 (ABL1, Homo sapiens, UniProt P00519, Y253F)
ABL1 T315I non-phosphorylated: Tyrosine-protein kinase ABL1, non-phosphorylated (ABL1, Homo sapiens, UniProt P00519, T315I)

O=C1Nc2ccc(Cl)cc2C1=Cc1cc(Cl)c(O)c(Cl)c1 — remaining signal (ABL1; cell-free assay; 0.5 µM): 84%
CCCOc1ccc(OC)c(F)c1C(=O)c1ccc(C(=O)N[C@@H]2CNC[C@H]2NC(=O)c2ccc3[nH]ncc3c2)cc1 — remaining activity (ABL1 M351T; enzyme activity, inhibitor; 10 µM): 113%
CNC(=O)c1cc2c(Oc3ccc(NC(=O)C4(C(=O)Nc5ccc(F)cc5)CC4)cc3)ccnc2cc1OC — inhibition (ABL1 H396P; enzyme activity, inhibitor, radiometric; 1 µM): 75%
Cn1nc(C(=O)NCc2ccc(C(=O)O)cc2)cc1-c1ccc2[nH]ccc2c1 — remaining binding (Tyrosine-protein kinase ABL1, non-phosphorylated (ABL1, Homo sapiens, UniProt P00519); cell-free assay, competition with immobilised ligand; 0.1 µM): 65%
C[S+]([O-])c1ccc(-c2nc(-c3ccncc3)c(-c3ccc(F)cc3)[nH]2)cc1 (stereo not drawn) — remaining signal (ABL1; cell-free assay; 0.5 µM): 97%
O=C(Nc1cccnn1)N1CCC(=Cc2cccc(Oc3ccc(C(F)(F)F)cn3)c2)CC1 — remaining binding (Tyrosine-protein kinase ABL1, phosphorylated (ABL1, Homo sapiens, UniProt P00519, F317I); binding; 1 µM): 100%
COc1cc(-c2cc(-c3ccc(N4CCNCC4)cc3)cnc2N)cc(OC)c1OC — inhibition (ABL1 M351T; enzyme activity, inhibitor; 0.1 µM): 86%
Cc1ccc(C(=O)NCc2ccsc2)cc1C#Cc1cn(C(C)C)c2ncnc(N)c12 — activity vs control (ABL1 T315I; enzyme activity, inhibitor; 1 µM): 6%
CCCOc1ccc([C@H]2[C@H](C(=O)O)[C@@H](c3ccc4c(c3)OCO4)CN2CC(=O)Nc2c(CC)cccc2CC)cc1 — remaining binding (ABL1 F317L non-phosphorylated; cell-free assay, competition with immobilised ligand; 1 µM): 62%
Cc1ccc(NC(=O)c2ccc(CN3CCN(C)CC3)cc2)cc1Nc1nc(-c2cccnc2)cs1 — remaining signal (ABL1; cell-free assay; 0.5 µM): 49.8%
COc1cc2ncnc(Nc3ccc(Oc4ccccc4)cc3C)c2cc1OC — inhibition (Tyrosine-protein kinase ABL1 (ABL1, Homo sapiens, UniProt P00519, E255K); enzyme activity, inhibitor; 1 µM): 5%
COc1ccc(COc2ccc(Cc3cnc(N)nc3N)cc2OC)cc1 — remaining signal (ABL1; cell-free assay; 0.5 µM): 102%
Cc1ccc(NC(=O)c2ccc(C)c(C(F)(F)F)c2)cc1C#Cc1nn(C2CCC(O)CC2)c2ncnc(N)c12 (stereo not drawn) — remaining signal (ABL1 Y253F; cell-free assay; 10 µM): 0%
c1nc2c(Nc3ccc4c(c3)OCCO4)nc(Nc3ccc4c(c3)OCCO4)nc2[nH]1 — binding vs control (Tyrosine-protein kinase ABL1, phosphorylated (ABL1, Homo sapiens, UniProt P00519); binding, competition with immobilised ligand; 10 µM): 1.2%
CO[C@@H](C)c1c(Nc2ccc([C@H](N(C)C(=O)C3CCS(=O)(=O)CC3)C(F)(F)F)cc2)cnc2cc(Cl)nn12 — remaining binding (Tyrosine-protein kinase ABL1, phosphorylated (ABL1, Homo sapiens, UniProt P00519, H396P); cell-free assay, competition with immobilised ligand; 1 µM): 100%
Nc1ncnc2occ(-c3ccc(NC(=O)Nc4cc(C(F)(F)F)ccc4F)cc3)c12 — remaining signal (ABL1 T315I non-phosphorylated; cell-free assay, inhibitor; 20 µM): 0%
C[C@@]1(Cc2ccc(C#N)cc2)C(=O)N(c2cc(Cl)cc(Cl)c2)c2ncc(C(=O)NC3(c4nc(C5CCC5)no4)CC3)n21 — remaining binding (ABL1 T315I non-phosphorylated; cell-free assay, competition with immobilised ligand; 1 µM): 100%
COc1cc2ncnc(Nc3ccc(Oc4ccccc4)c(C)c3C)c2cc1OC — inhibition (ABL1 T315I; enzyme activity, inhibitor; 1 µM): 8%
CC(=O)Nc1c(C(C)=O)c(=O)n(C)c2nc(-c3ccc(Cl)cc3Cl)c(-c3ccc(Cl)cc3)cc12 — remaining binding (Tyrosine-protein kinase ABL1, phosphorylated (ABL1, Homo sapiens, UniProt P00519, T315I); cell-free assay, competition with immobilised ligand; 1 µM): 100%
N#CCCc1ccc2c(c1)-c1[nH]c3ccc([N+](=O)[O-])cc3c1CC(=O)N2 — remaining signal (ABL1; cell-free assay; 0.5 µM): 47.8%
Cc1nccc(COC(=O)N2C[C@@H]3[C@@H](CNC(=O)c4ccc5[nH]nnc5c4)[C@@H]3C2)n1 — remaining binding (Tyrosine-protein kinase ABL1, non-phosphorylated (ABL1, Homo sapiens, UniProt P00519, H396P); cell-free assay, competition with immobilised ligand; 1 µM): 93%
Cc1cc(NC(=O)c2cccc3cc(-c4cccc5[nH]nc(N)c45)ccc23)ccc1F — activity vs control (ABL1 Y253F; enzyme activity, inhibitor; 0.1 µM): 91%
C[C@H](c1cccc(C#N)c1)n1cc(Cl)cc(C(N)=O)c1=N — remaining binding (ABL1 F317L non-phosphorylated; cell-free assay, competition with immobilised ligand; 1 µM): 75%
Cc1cnc(NC2CCOCC2)nc1-n1cnc(C(=O)NC(CN)c2cc(F)cc(Cl)c2)c1 (stereo not drawn) — remaining activity (ABL1 H396P; enzyme activity, inhibitor, radiometric; 1 µM): 108%
